# Data: article PMC8813707 (Clinical Pharmacokinetics, 2021)
# Like-named read-outs stand apart in the source and are kept apart here.
# Legend:
# [1] = system: total anti-vosoritide antibody (TAb); assay: Total anti-vosoritide antibodies; assay type: in vivo, human; conditions: phase III; p > 0.8 for difference in estimated mean Cmax and AUC0-∞ by TAb status, t-test
# [2] = biological target: urine cGMP (activity through the target receptor NPR-B); assay: Urine cGMP normalized to creatinine; assay type: in vivo, human
# Summary of the method: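 Urine collected predose and 1, 2 and 4 h postdose. Phase II: initial 6 months plus months 12, 18 and 24. Phase III: days 1–3 and weeks 6, 26 and 52. cGMP measured (LLOQ 138 pmol/mL neat urine) and normalised to creatinine. Maximum postdose increase is taken over the same-visit predose value; negative if predose is maximal. Fitted against visit-matched Cmax/AUC (non-estimable set to zero): sigmoid Emax (phase II) or Emax with h=1 (phase III).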
# [3] = system: patients with achondroplasia; assay: Change from baseline in annualized growth velocity; assay type: in vivo, human
# Summary of the method: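 Phase II: once-daily subcutaneous dosing at 2.5–30 µg/kg. Change in AGV from baseline to day 183 fitted by sigmoid Emax (E0, Emax, EC50, Hill h) against individual mean Cmax or AUC0-t, each averaged per patient over all PK visit days. Phase III (15 µg/kg) exposure–AGV also analysed. Estimates given with 95% CIs.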
# [4] = system: patients with achondroplasia; conditions: phase II, children with achondroplasia, daily dose of 15 µg/kg, up to 42 months; cited from earlier work
# [5] = Vosoritide plasma pharmacokinetics, phase II study; assay type: in vivo, human
# Summary of the method: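 Phase II, daily s.c. doses 2.5–30 µg/kg. Plasma measured by validated ELISA: murine monoclonal anti-drug IgG capture, rabbit polyclonal anti-CNP IgG detection. Full sampling on days 1, 10, 29, 85 and 183, predose and 5–180 min postdose. Non-compartmental analysis used linear-up/log-down trapezoids. Below-LLOQ values before Tmax set to zero; those after Tmax censored.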
# [6] = system: NPR-B; assay: Vosoritide-neutralizing antibodies; assay type: cell-based, human; conditions: phase III, all time points tested
# Summary of the method: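 Run only on confirmed TAb-positive sera. Frozen NIH/3T3 cells cultured overnight (DMEM high glucose + 10% FBS, 37°C, 5% CO2). Cells stimulated with 5 ng/mL drug in diluted serum; cellular cGMP read by ELISA, where signal is inverse to cGMP. Screening cut point: upper 95th percentile of pretreatment sera. Positives confirmed by immunodepletion on drug-conjugated magnetic beads. LOD 227 ng/mL.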
# [7] = system: collagen type X marker (CXM); assay: Serum collagen type X marker; assay type: in vivo, human
# Summary of the method: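 Serum CXM measured by electrochemiluminescence sandwich assay. Streptavidin plates were blocked, then coated with biotinylated anti-collagen X NC1 SOMAmer capture. Standard was recombinant human collagen X NC1; sera diluted 1:100. Detection used ruthenium-labelled mouse mAb. Values read from a 4PL curve (1/Y² weighting); LOD 914 pg/mL neat serum. Individual mean CXM (day 10–183, phase II) fitted by sigmoid Emax versus individual mean Cmax or AUC0-t.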
# [8] = Vosoritide plasma pharmacokinetics, phase III study; assay type: in vivo, human
# Summary of the method: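 Phase III, 15 µg/kg s.c. once daily. Full plasma sampling at day 1, week 26 and week 52: predose and 5, 15, 30, 45, 60, 90 and 120 min. Sparse sampling at weeks 13 and 39. Parameters from non-compartmental analysis with linear-up/log-down trapezoids. Effects of sex, body weight, age, race and anti-drug antibodies on exposure were evaluated.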
# [9] = system: patients with achondroplasia; assay type: in vivo, human; conditions: phase II, initial 6 months, visit-matched; the single patient with high exposure
# [10] = endogenous CNP in humans; cited from earlier work
# [11] = phase II, the single patient with high individual mean exposure
compound,measurement,setting,value
CC[C@H](C)[C@@H]1NC(=O)[C@H](CCCNC(=N)N)NC(=O)[C@H](CC(=O)O)NC(=O)[C@H](CC(C)C)NC(=O)[C@H](CCCCN)NC(=O)[C@H](CC(C)C)NC(=O)CNC(=O)[C@H](Cc2ccccc2)NC(=O)[C@@H](NC(=O)CNC(=O)[C@H](CCCCN)NC(=O)[C@H](CO)NC(=O)[C@H](CC(C)C)NC(=O)CNC(=O)[C@H](CCCCN)NC(=O)[C@H](CCCCN)NC(=O)[C@H](CC(N)=O)NC(=O)[C@H](C)NC(=O)CNC(=O)[C@H](CCCCN)NC(=O)[C@H](Cc2ccc(O)cc2)NC(=O)[C@H](CCCCN)NC(=O)[C@H](CCCNC(=N)N)NC(=O)[C@H](C)NC(=O)[C@H](CC(N)=O)NC(=O)[C@@H]2CCCN2C(=O)[C@H](Cc2c[nH]cn2)NC(=O)[C@H](CCC(=O)O)NC(=O)[C@H](CCC(N)=O)NC(=O)CNC(=O)[C@@H]2CCCN2)CSSC[C@@H](C(=O)O)NC(=O)CNC(=O)[C@H](CC(C)C)NC(=O)CNC(=O)[C@H](CO)NC(=O)[C@H](CCSC)NC(=O)[C@H](CO)NC(=O)CNC1=O [vosoritide],impact of serum TAb on plasma exposure of vosoritide (Cmax and AUC0-∞),[1],no apparent impact
same,EC50 (AUC0-60min producing half maximal effect on cGMP/Cr),"[2]; Emax model (h = 1) vs visit-matched AUC0-60min, phase III, 15 µg/kg, MPE",479000 pg·min/mL
same,"Emax, maximum postdose increase in urine cGMP/Cr","[2]; Emax model (h = 1) vs visit-matched Cmax, phase III, 15 µg/kg, MPE (95% CI)","18,160 (13,800–22,600) pmol/mg Cr"
same,maximum change from pre-dose cGMP/Cr of one patient,"[2]; phase II, initial 6 months, visit-matched, the single patient with high exposure",8190 pmol/mg Cr
same,EC50 (AUC0-t producing half maximal effect on cGMP/Cr),"[2]; sigmoid Emax model vs visit-matched AUC0-t, initial 6 months of phase II, MPE",222000 pg·min/mL
same,correlation between plasma exposure and change in AGV,"[3]; phase II, 24 months of daily dosing, 15 and 30 µg/kg, linear regression, p = 0.34 for Cmax, p = 0.50 for AUC0-60min",no significant correlation
same,change in annualized growth velocity from baseline to day 183 of one patient,[3]; [11],3.56 cm/year
same,relationship between exposure and changes in AGV,"[3]; phase III, 15 µg/kg, baseline to week 52, linear regression, p = 0.52 for Cmax, p = 0.54 for AUC0-60min",lack of relationship
same,"EC50 (AUC0-t producing half maximal effect), change in AGV","[3]; sigmoid Emax model vs individual mean AUC0-t, baseline to day 183, phase II, MPE","20,500 pg-min/mL"
same,sustained mean increase in annualized growth velocity (AGV) above baseline,[4],1.55 cm/year
same,increase in vosoritide exposure with dose,[5]; doses from 2.5 to 30 μg/kg,greater than proportional
same,Cmax,"[5]; human, plasma, sc, 2.5 ug/kg",0.549 ng/mL
same,Tmax,"[5]; human, plasma, sc, 2.5 ug/kg",5 min
same,Cmax,"[5]; human, plasma, sc, 7.5 ug/kg",1.36 ng/mL
same,Tmax,"[5]; human, plasma, sc, 7.5 ug/kg",13.7 min
same,CL/F,"[5]; human, plasma, sc, 15 ug/kg",83.7 mL/min/kg
same,Cmax,"[5]; human, plasma, sc, 15 ug/kg",4.75 ng/mL
same,Tmax,"[5]; human, plasma, sc, 15 ug/kg",15.8 min
same,Vd/F,"[5]; human, plasma, sc, 15 ug/kg",2.56 L/kg
same,half-life,"[5]; human, plasma, sc, 15 ug/kg",24.4 min
same,Cmax,"[5]; human, plasma, sc, 30 ug/kg",16.8 ng/mL
same,Cmax at one visit of one patient,"[5]; phase II, single patient with high exposure, left out of the figure",839 ng/mL
same,NAb status of TAb-positive patients,[6],negative
same,correlation between plasma exposure and mean CXM concentration,"[7]; phase II, 24 months of daily dosing, 15 and 30 µg/kg, linear regression, p = 0.98 for Cmax, p = 0.99 for AUC0-60min",no significant correlation
same,mean CXM from day 10 to day 183 of one patient,[7]; [11],"12,200 pg/mL"
same,relationship between exposure and mean CXM concentrations,"[7]; phase III, 15 µg/kg, week 13 to week 52, linear regression, p = 0.74 for Cmax, p = 0.58 for AUC0-60min",lack of relationship
same,EC50 (AUC0-t producing half maximal effect on CXM),"[7]; sigmoid Emax model vs individual mean AUC0-t, day 10 to day 183, phase II, MPE",51700 pg·min/mL
same,impact of sex on plasma Cmax or AUC0-60min,[8],no apparent impact
same,accumulation with once-daily dosing,"[8]; 15 µg/kg s.c. once daily, 52 weeks",No evidence of accumulation
same,Vz/F,"[8]; 15 µg/kg s.c. once daily, Week 52, plasma ECLA, NCA, mean",2.91 L/kg
same,relationship of plasma AUC0-60min with body weight and age,"[8]; linear regression, p < 0.001",positively correlated
same,maximum decrease in DBP of one patient,[9],−2 mmHg
same,maximum decrease in SBP of one patient,[9],−7 mmHg
same,maximum increase in HR of one patient,[9],39 bpm
C-type natriuretic peptide [CNP],half-life,[10],2.6 min
